Laboratory results: ChEMBL document CHEMBL3352644, “Selenadiazole derivatives as potent thioredoxin reductase inhibitors that enhance the radiosensitivity of cancer cells” (Eur J Med Chem, 2014)
The source made the active and inactive calls. The calls are words filed in the database; no cut-off is given here.

Assays:
A-375 [1] = assay: Induction of apoptosis in human A375 cells assessed as accumulation at subG1 phase at 4 ug/mL incubated for 6 hrs followed by irradiation with 8 Gy X-ray at 37 degC for 12 hrs by propidium iodide staining based flow cytometry (reference value: 2.3%); format: functional
Method in brief: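 A375 cells treated at 10 or 4 µg/ml for 6 h, given 0 or 8 Gy X-ray, then 12 h more. Trypsinized, washed in PBS, fixed overnight in ice-cold 75% ethanol at −20 °C. Stained with propidium iodide, 30 min at 37 °C in the dark; DNA content and sub-G1 population read by flow cytometry.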

A-375 [2] = assay: Induction of ROS generation in human A375 cells at 4 ug/mL incubated for 6 hrs followed by irradiation with 8 Gy X-ray at 37 degC for 12 hrs by DCF and DHE dye based fluorescence assay; format: functional, cell-based
Method in brief: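 A375 cells (4 × 10⁴/well) cultured 24 h, then treated 6 h at 8 or 16 µg/ml or at 2 or 4 µg/ml, and given 0 or 8 Gy X-ray. Loaded with H₂DCF or DHE for 30 min at 37 °C in the dark. Fluorescence read at 485/535 nm (DCF) or 480/610 nm (DHE); % of control.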

A-375 [3] = assay: Increase in Bax expression in human A375 cells at 4 ug/mL incubated for 18 hrs by Western blotting method; format: functional, cell-based
Method in brief: (§1)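 A375 cells pretreated 6 h with compound at 4 µg/ml, given 0 or 8 Gy X-ray, then incubated 12 h more. Lysed in RIPA buffer, pH 7.4, with protease and phosphatase inhibitors; 50 µg protein run on SDS-PAGE and blotted to nitrocellulose. Blocked in 5% milk; primary antibodies 1:1000, 10 h at 4 °C; HRP secondary 1:2000.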

A-375 [4] = assay: Reduction in Trx expression in human A375 cells at 2 ug/mL after 18 hrs by Western blotting method; format: functional, cell-based
[5] = target: c-Jun N-terminal kinase, JNK (Homo sapiens) (UniProt P45983+P53779+P45984); assay: Induction of JNK phosphorylation in human A375 cells at 4 ug/mL incubated for 18 hrs by Western blotting method; format: cell-based; conditions: A-375; method in brief: as §1
[6] = target: Thioredoxin reductase (Homo sapiens) (UniProt Q16881+Q9NNW7+Q86VQ6); assay: Inhibition of TrxR antioxidant enzyme activity in human A375 cells at 2 ug/mL after 18 hrs by insulin reduction assay; format: cell-based; conditions: A-375
A-375 [7] = assay: Induction of apoptosis in human A375 cells assessed as caspase PARP cleavage at 2 ug/mL incubated for 18 hrs by Western blotting method; format: functional, cell-based
Method in brief: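 A375 cells treated with 2 µg/ml alone or with 8 Gy X-ray (6 h pretreatment, then 12 h; 18 h total). RIPA lysates (50 µg protein) run on SDS-PAGE and immunoblotted for caspases and PARP cleavage. Reprobed for β-actin as loading control.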

Activity [5]: Active
inhibition [6]: Active
SMILES: COc1cc(-c2nc3cc(-c4ccc5n[se]nc5c4)ccc3[nH]2)cc(OC)c1OC
Activity (A-375 [1]): 57.1%
Activity (A-375 [2]): Active
Activity (A-375 [3]): Active
Activity (A-375 [4]): Active
Activity (A-375 [7]): Active
